What was measured:
Assay type in all cases: functional
Staphylococcus aureus [1] = assay: Antibacterial activity against linezolid-resistant Staphylococcus aureus 106-12591A isolate after 24 hrs by broth microdilution method
Method in brief: (§1)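 Broth microdilution following NCCLS M7-A6 (2003), with inoculum at the recommended densities. Isolates were placed into panel wells with an autoinoculator and grown in cation-adjusted Mueller-Hinton broth at 35°C in ambient air for overnight to 24 h. Panels were read by eye, and the MIC was taken as no visible growth.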

Staphylococcus aureus [2] = assay: Antibacterial activity against methicillin-resistant Staphylococcus aureus ATCC 33591 after 24 hrs by broth microdilution method; conditions: ATCC 33591, 24 h; method in brief: as §1
Staphylococcus aureus [3] = assay: Antibacterial activity against methicillin-resistant Staphylococcus aureus 78-13607A after 24 hrs by broth microdilution method; method in brief: as §1
Staphylococcus aureus [4] = assay: Antibacterial activity against oxacillin-susceptible Staphylococcus aureus ATCC 29213 after 24 hrs by broth microdilution method; conditions: ATCC 29213, 24 h; method in brief: as §1
Staphylococcus aureus [5] = assay: Antibacterial activity against oxacillin-resistant Staphylococcus aureus ATCC 33591 after 24 hrs by broth microdilution method; conditions: ATCC 33591, 24 h; method in brief: as §1
[6] = tested on: Staphylococcus epidermidis; assay: Antibacterial activity against oxacillin-susceptible Staphylococcus epidermidis isolate 12-1788A isolate after 24 hrs by broth microdilution method
[7] = tested on: Staphylococcus haemolyticus; assay: Antibacterial activity against oxacillin-resistant Staphylococcus haemolyticus 107-1240C isolate after 24 hrs by broth microdilution method; method in brief: as §1
Enterococcus faecalis [8] = assay: Antibacterial activity against ampicillin and vancomycin-susceptible Enterococcus faecalis ATCC 29212 after 24 hrs by broth microdilution method; conditions: ATCC 29212, 24 h; method in brief: as §1
Enterococcus faecium [9] = assay: Antibacterial activity against ampicillin and vancomycin-resistant Enterococcus faecium 24-45A isolate after 24 hrs by broth microdilution method; method in brief: as §1
Streptococcus pneumoniae [10] = assay: Antibacterial activity against penicillin-intermediate resistant Streptococcus pneumoniae ATCC 49619 after 24 hrs by broth microdilution method; conditions: ATCC 49619, 24 h; method in brief: as §1
Streptococcus pneumoniae [11] = assay: Antibacterial activity against penicillin-resistant Streptococcus pneumoniae 33-50B isolate after 24 hrs by broth microdilution method; method in brief: as §1
Corynebacterium jeikeium = assay: Antibacterial activity against Corynebacterium jeikeium 15-196A isolate after 24 hrs by broth microdilution method
Method in brief: (§2)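 Broth microdilution following NCCLS M7-A6 (2003) inocula; isolates transferred aseptically into panel wells with an autoinoculator; cation-adjusted Mueller-Hinton broth; incubated overnight to 24 h at 35°C in ambient air; panels read by eye, MIC taken as lowest concentration with no visible growth.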

Bacillus cereus = assay: Antibacterial activity against Bacillus cereus 24-59A isolate after 24 hrs by broth microdilution method
Streptococcus pyogenes = assay: Antibacterial activity against erythromycin-resistant Streptococcus pyogenes 91-8747 isolate after 24 hrs by broth microdilution method; method in brief: as §1
Streptococcus mitis = assay: Antibacterial activity against penicillin-resistant Streptococcus mitis 61-2900C isolate after 24 hrs by broth microdilution method; method in brief: as §1
Pseudomonas aeruginosa = assay: Antibacterial activity against sPseudomonas aeruginosa ATCC 27853 after 24 hrs by broth microdilution method; conditions: ATCC 27853, 24 h; method in brief: as §2
Escherichia coli = assay: Antibacterial activity against sEscherichia coli ATCC 25922 after 24 hrs by broth microdilution method; conditions: ATCC 25922, 24 h; method in brief: as §2
Staphylococcus aureus [12] = assay: Antibacterial activity against mupirocin-resistant Staphylococcus aureus 4-90A isolate after 24 hrs by broth microdilution method; method in brief: as §1
Staphylococcus aureus [13] = assay: Antibacterial activity against quinupristin/dalfopristin-resistant Staphylococcus aureus 300-12053A isolate after 24 hrs by broth microdilution method; method in brief: as §1
Staphylococcus [14] = assay: Antibacterial activity against mupirocin-resistant coagulase negative Staphylococcus 63-18A isolate after 24 hrs by broth microdilution method; method in brief: as §1
Staphylococcus [15] = assay: Antibacterial activity against quinupristin/dalfopristin-resistant coagulase negative Staphylococcus 90-10840A isolate after 24 hrs by broth microdilution method; method in brief: as §1
Staphylococcus [16] = assay: Antibacterial activity against coagulase negative linezolid-resistant Staphylococcus 82-1645A isolate after 24 hrs by broth microdilution method; method in brief: as §1
Enterococcus faecalis [17] = assay: Antibacterial activity against vancomycin-resistant Enterococcus faecalis 48-22D isolate with vanA phenotype after 24 hrs by broth microdilution method; method in brief: as §1
Enterococcus faecalis [18] = assay: Antibacterial activity against vancomycin-resistant Enterococcus faecalis 82-876D with vanB phenotype isolate after 24 hrs by broth microdilution method; method in brief: as §1
Enterococcus faecalis [19] = assay: Antibacterial activity against linezolid-resistant Enterococcus faecalis 15-5341 isolate after 24 hrs by broth microdilution method; method in brief: as §1
Enterococcus faecalis [20] = assay: Antibacterial activity against gentamycin and streptomycin-resistant Enterococcus faecalis 39-11D isolate after 24 hrs by broth microdilution method; method in brief: as §1
Enterococcus faecium [21] = assay: Antibacterial activity against vancomycin-resistant Enterococcus faecium 103-1232D isolate with vanB phenotype after 24 hrs by broth microdilution method; method in brief: as §1
Enterococcus faecium [22] = assay: Antibacterial activity against vancomycin-resistant Enterococcus faecium 15-206A isolate with vanA phenotype after 24 hrs by broth microdilution method; method in brief: as §1
Enterococcus faecium [23] = assay: Antibacterial activity against linezolid-resistant Enterococcus faecium 11-4103A isolate after 24 hrs by broth microdilution method; method in brief: as §1
Enterococcus faecium [24] = assay: Antibacterial activity against quinupristin/dalfopristin-resistant Enterococcus faecium 65-1208A isolate after 24 hrs by broth microdilution method; method in brief: as §1
Bacillus sp. [25] = assay: Antibacterial activity against tetracycline-resistant Bacillus sp. 107-1461D isolate after 24 hrs by broth microdilution method; conditions: Bacillus sp. (in: firmicutes); method in brief: as §1
Bacillus sp. [26] = assay: Antibacterial activity against trimethoprim/sulfamethaxazole-resistant Bacillus sp. 67-1057A isolate after 24 hrs by broth microdilution method; conditions: Bacillus sp. (in: firmicutes); method in brief: as §1
Bacillus sp. [27] = assay: Antibacterial activity against erythromycin-resistant Bacillus sp. 32-2406A isolate after 24 hrs by broth microdilution method; conditions: Bacillus sp. (in: firmicutes); method in brief: as §1
Streptococcus pneumoniae [28] = assay: Antibacterial activity against multidrug resistant Streptococcus pneumoniae 68-2307B isolate after 24 hrs by broth microdilution method; method in brief: as §1
Streptococcus pneumoniae [29] = assay: Antibacterial activity against erythromycin and clindamycin-resistant Streptococcus pneumoniae 4-38B isolate after 24 hrs by broth microdilution method; method in brief: as §1
Streptococcus pneumoniae [30] = assay: Antibacterial activity against erythromycin-resistant and clindamycin-susceptible Streptococcus pneumoniae 35-405B isolate after 24 hrs by broth microdilution method; method in brief: as §1
Streptococcus pneumoniae [31] = assay: Antibacterial activity against levofloxacin-resistant Streptococcus pneumoniae 2-2784A isolate after 24 hrs by broth microdilution method; method in brief: as §1
Corynebacterium sp. [32] = assay: Antibacterial activity against doxycyclin-resistant Corynebacterium sp. 105-1513C isolate after 24 hrs by broth microdilution method; method in brief: as §1
Corynebacterium sp. [33] = assay: Antibacterial activity against streptomycin-resistant Corynebacterium sp. 61-5454A isolate after 24 hrs by broth microdilution method; method in brief: as §1
Corynebacterium sp. [34] = assay: Antibacterial activity against rifampin-resistant Corynebacterium sp. 58-9161A isolate after 24 hrs by broth microdilution method; method in brief: as §1
Streptococcus [35] = assay: Antibacterial activity against erythromycin and clindamycin-resistant beta-haemolytic sStreptococcus 91-526D isolate after 24 hrs by broth microdilution method; method in brief: as §1
Streptococcus [36] = assay: Antibacterial activity against erythromycin-resistant and clindamycin-susceptible beta-haemolytic sStreptococcus 109-820D isolate after 24 hrs by broth microdilution method; method in brief: as §1
Streptococcus [37] = assay: Antibacterial activity against levofloxacin-resistant beta-haemolytic sStreptococcus 19-756A isolate after 24 hrs by broth microdilution method; method in brief: as §1
Streptococcus [38] = assay: Antibacterial activity against mupirocin-resistant viridans group sStreptococcus 32-2395A isolate after 24 hrs by broth microdilution method; method in brief: as §1
Streptococcus [39] = assay: Antibacterial activity against levafloxacin-resistant viridans group Streptococcus 107-6380A isolate after 24 hrs by broth microdilution method; method in brief: as §1
Streptococcus [40] = assay: Antibacterial activity against linezolid-resistant viridans group Streptococcus 27-2832A isolate after 24 hrs by broth microdilution method; method in brief: as §1
Streptococcus [41] = assay: Antibacterial activity against multidrug-resistant viridans group Streptococcus 58-1602D isolate after 24 hrs by broth microdilution method; method in brief: as §1

Measured: MIC

CCCCCCCCCCCCO[C@@H]1O[C@@H](C)[C@H](O[C@@H]2O[C@@H](C)[C@H](OC(C)=O)[C@@H](O[C@@H]3O[C@@H](C)[C@H](OC(C)=O)[C@@H](O)[C@H]3OC(C)=O)[C@H]2O)[C@@H](O)[C@H]1O
4 µg/mL: [6] | [7] | Enterococcus faecalis [8] | Streptococcus pneumoniae [28] | Streptococcus pneumoniae [29] | Streptococcus pneumoniae [30] | Streptococcus pneumoniae [31] | Streptococcus [35] | Streptococcus [36] | Streptococcus [37] | Streptococcus [38] | Streptococcus [39] | Streptococcus [40] | Streptococcus [41]
8 µg/mL: Staphylococcus aureus [2] | Staphylococcus aureus [3] | Streptococcus pneumoniae [10] | Streptococcus pneumoniae [11] | Streptococcus pyogenes | Streptococcus mitis | Corynebacterium sp. [32] | Corynebacterium sp. [33] | Corynebacterium sp. [34]
> 32 µg/mL: Corynebacterium jeikeium | Pseudomonas aeruginosa | Escherichia coli
2 µg/mL: all other assays above
